Here are results for 13 molecules from ChEMBL document CHEMBL1124096, “Potential anticonvulsants. 11. Synthesis and anticonvulsant activity of spiro[1,3-dioxolane-2,3'-indolin]-2'-ones and structural analogues” (J Med Chem, 1988).

The species entered for data set [1] is Mus musculus. Description: Phase II effective dose against mice for maximal electroshock seizure test (MES) for 0.25 hr of test time. The data set is classed as functional. The essentials: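 Phase II quantification: time of peak effect first determined, then median effective dose in the MES test (corneal 60-cycle AC, 50 mA, 0.2 s) found at that time, 0.25 h. Compound given ip.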
(The maximal electroshock test induces tonic seizures with an electrical stimulus.)

The nature of data set [2]: Protective index (TD50/ED50) for MES test in mice. The data set is classed as ADME, organism-based. As to conditions: mouse, in vivo; read-out: PI. A digest of the protocol: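 Protective index taken as TD50 (rotorod) divided by MES ED50. Both measured in Phase II at the time of peak effect, 0.25 h, after ip dosing.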
Data set [3] in a line: Phase II effective dose against mice for toxicity test (TOX) for 0.25 hr of test time. The data set is classed as organism-based. As to conditions: mouse, in vivo. The essentials:
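Phase II: time of peak neurologic toxicity first determined. Median toxic dose then found by rotorod (1-in. knurled rod, 6 rpm, 1 min) at that time, 0.25 h. Compound given ip.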

Data set [4] in a line: Ability to protect mice against electrically induced seizures (MES) at 100 mg/kg for 0.5 hr in Phase I; no. of animals protected/No. of animals tested= 0/3. The data set is classed as functional, organism-based. Also noted: dose 100 mg/kg.
A short description of data set [5]: Ability to protect mice against subcutaneous pentylenetetrazole seizures (sc-Met) threshold test at 100 mg/kg for 0.5 hr in Phase I; no. of animals protected/No. of animals tested= 0/1. The data set is classed as functional, organism-based. More on the design: dose 100 mg/kg.
Data set [6] in a line: Ability to protect mice against subcutaneous pentylenetetrazole seizures (sc-Met) threshold test at 300 mg/kg for 0.5 hr in Phase I; no. of animals protected/No. of animals tested= 0/1. The data set is classed as functional, organism-based. More on the design: dose 300 mg/kg.
Data set [7] can be described thus: Ability to protect mice against electrically induced seizures (MES) at 300 mg/kg for 0.5 hr in Phase I; no. of animals protected/No. of animals tested= 0/1. The data set is classed as functional, organism-based. Also noted: dose 300 mg/kg.
The test system of data set [8] is Mus musculus. The data set is described as follows: Ability to protect mice against neurotoxicity (rotarod test) at 300 mg/kg for 0.5 hr in Phase I; no. of animals protected/No. of animals tested 0/4. More on the design: dose 300 mg/kg. The data set is classed as organism-based. As to conditions: in vivo. On the technique in general: Falling from the rotarod earlier than controls is read as motor impairment.

Usually ED50 stands for the dose at which the effect has come halfway, by size or by number of responders. Lower therefore signals an effect at a small dose. Regarding `O=C1Nc2ccccc2C12OCCS2` (stereo unspecified), the ED50 in the data set filed under Mus musculus [1] was found to be 60.4 mg/kg. Besides, the selectivity ratio in data set [2] came to 1.65.

Broadly, the TD50 is the dose at which the toxic effect under study appears in half of the subjects. A lower TD50 goes with harm at a small dose. In the case of `O=C1Nc2cccc(Cl)c2C12OCCO2`, in data set [3], the TD50 at 0.25 h was found to be 122 mg/kg. This molecule also displayed an ED50 in the data set filed under Mus musculus [1] of 95.6 mg/kg. Moreover, the selectivity ratio in data set [2] amounted to 1.24.

`O=C1Nc2ccc(Br)cc2C12OCCO2` had a TD50 at 0.25 h in data set [3] of 86.5 mg/kg. The ED50 in the data set filed under Mus musculus [1] was 46.1 mg/kg. In data set [2], the selectivity ratio was 1.87.

As to `O=C1N(CN2CCOCC2)c2ccccc2C12OCCO2`, in data set [3], the TD50 at 0.25 h was determined as 170 mg/kg. The molecule also displayed an ED50 in the data set filed under Mus musculus [1] of 90 mg/kg. The selectivity ratio in data set [2] came to 1.89.

Molecule `O=C1Nc2ccccc2C12SCCS2` registered an ED50 in the data set filed under Mus musculus [1] of 174 mg/kg.

`O=C1N(Cc2ccccc2)c2ccccc2C12OCCO2`: the Ratio entry (in data set [4]; in data set [5]; in data set [6]; in data set [7]; in the data set with Mus musculus [8]) was “no. of animals protected/No. of animals tested 0/4” in each case.

For `O=C1Nc2ccc(Cl)cc2C12OCCO2`, the TD50 at 0.25 h in data set [3] came to 63.7 mg/kg. The ED50 in the data set listed under Mus musculus [1] is 28 mg/kg. The selectivity ratio in data set [2] came out at 2.28.

`COC1(OC)C(=O)Nc2ccccc21` gave a TD50 at 0.25 h in data set [3] of 203 mg/kg. In the data set filed under Mus musculus [1], this molecule gave an ED50 of 82 mg/kg. The selectivity ratio in data set [2] was 2.47.

Regarding `O=C1Nc2cc(Cl)ccc2C12OCCO2`, in data set [3], the TD50 at 0.25 h is 121 mg/kg. The molecule also showed an ED50 in the data set listed under Mus musculus [1] of 72 mg/kg. The selectivity ratio in data set [2] was 1.68.

The molecule `O=C1Nc2ccccc2C12OCCCO2` displayed an ED50 in the data set listed under Mus musculus [1] of 110 mg/kg. Moreover, the selectivity ratio in data set [2] is 1.67.

`O=C1N(CN2CCCCC2)c2ccccc2C12OCCO2` returned a TD50 at 0.25 h in data set [3] of 187 mg/kg. Further, the selectivity ratio in data set [2] turned out to be 1.39.

On to `O=C1Nc2ccccc2C12OCCO2`, for which the TD50 at 0.25 h in data set [3] stood at 130 mg/kg. The same molecule gave an ED50 in the data set listed under Mus musculus [1] of 69.8 mg/kg. The selectivity ratio in data set [2] came to 1.87.

With `CN1C(=O)C2(OCCO2)c2ccccc21`, the TD50 at 0.25 h in data set [3] was determined as 118 mg/kg. This molecule showed an ED50 in the data set listed under Mus musculus [1] of 90.9 mg/kg. Further, the selectivity ratio in data set [2] was determined as 1.3.
